Reference: article PMC4160070 (Journal of clinical pharmacology, 2014)
Like-named read-outs stand apart in the source and are kept apart here.

What was measured:
[1] = test system: ENaC in primary type II alveolar epithelial cells; details: pig AEC type II cells, cited from earlier work
dog = details: in vivo
healthy male subjects [2] = details: in vivo
[3] = test system: ENaC in primary type II alveolar epithelial cells; details: dog AEC type II cells, cited from earlier work
[4] = dog, in vivo; cited from earlier work
animal models = details: various animal models; cited from earlier work
healthy male subjects [5] = details: in vivo; remark: listed apart in the source
[6] = Properties of the reconstituted AP301 solution; assay type: physicochemical; details: AP301 25 mg/mL, lyophilized powder reconstituted in water for injection
ENaC = details: cell-based studies; no reference given; cited from earlier work
[7] = in vivo
[8] = mouse, in vivo; cited from earlier work
Aerosol characterization = assay type: physicochemical
Outline: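 Test compound supplied as lyophilized powder, reconstituted in water for injection to 25 mg/mL. The solution was aerosolized with an Aeroneb Solo vibrating-mesh nebulizer driven by an Aeroneb Pro-X controller. Particle distribution was measured by Next Generation Impactor at 15 L/min and by laser diffraction. Read-outs were fine particle fraction and average droplet size.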

healthy male subjects [9] = details: in vivo; remark: listed apart in the source
[10] = human, in vivo, inhaled or intranasal
[11] = rat, in vivo; cited from earlier work
[12] = test system: ENaC in primary type II alveolar epithelial cells; details: rat AEC type II cells, cited from earlier work
healthy male subjects [13] = details: in vivo; remark: listed apart in the source
healthy male subjects [14] = details: in vivo; remark: listed apart in the source
healthy male subjects [15] = details: in vivo; remark: listed apart in the source
[16] = test system: acute lung injury (ALI) in anaesthetized domestic pigs; details: pigs with ALI, single nebulization of 1.0 mg/kg, observation 5 hours; cited from earlier work
[17] = whole cell patch clamp, in the presence of AP301
[18] = 25 mg/mL solution, Aeroneb Solo nebulizer, laser diffraction, Apeptico Research Report, data on file

## C[C@@H]1NC(=O)CNC(=O)[C@H](CCC(=O)O)NC(=O)[C@@H]2CCCN2C(=O)[C@H]([C@@H](C)O)NC(=O)[C@H](CCC(=O)O)NC(=O)[C@H](CCCNC(=N)N)NC(=O)[C@H](CCC(N)=O)NC(=O)CNC(=O)[C@@H](N)CSSC[C@@H](C(=O)O)NC(=O)[C@H](Cc2ccc(O)cc2)NC(=O)[C@H](Cc2c[nH]c3ccccc23)NC(=O)[C@@H]2CCCN2C(=O)[C@H](CCCCN)NC(=O)[C@H](C)NC(=O)[C@H](CCC(=O)O)NC1=O [AP301]
[1]; [17]
  increase of amiloride-sensitive Na+ currents (via ENaC) versus baseline: ~16 fold
dog
  maximum recommended starting dose (MRSD): 0.1 mg/kg BW
Healthy male subjects [2]
  effects on vital signs (SBP, DBP, HR): no clinically meaningful dose-or time-dependent effects
[3]; [17]
  increase of amiloride-sensitive Na+ currents (via ENaC) versus baseline: ~13 fold
[4]
  absorption from the pulmonary compartment into the systemic circulation: hardly absorbed
Animal models
  effective pharmacological dose range: 0.5–1.0 mg/kg BW
Healthy male subjects [5]
  number of AEs considered related to AP301 inhalation: 7
  overall frequency of AEs in subjects randomized to AP301: 25%
[6]
  osmolarity of the solution: 23 mosmol/L
  pH of the solution: 4.40
  viscosity of the solution: 1.07 mPa s
ENaC
  concentration range in which ENaC activation was dose-dependent: 5 to 100 nM
[7]
  maximum exposure values (Cmax) at mean dose-cohort level: exceeding 2.0 ng/mL
  mean Cmax values in the highest dose groups: < 2.5 ng/mL
  median tmax values across dose groups: 0 to 0.083 h
[8]
  absorption from the pulmonary compartment into the systemic circulation: hardly absorbed
Aerosol characterization; [18]
  average droplet size: 3.3 μm
  mean fine particle fraction (FPF): about 60%
Aerosol characterization; Next Generation Impactor at 15 L/min
  FPF as determined by NGI: 60%
Healthy male subjects [9]
  content of eNO versus baseline and pooled placebo: did not change
[10]
  Tmax: ~5 min
[10]; 12 mg
  AUC(0-t): 0.0333 ng·h/mL
  Cmax: 0.4 ± 0.6 ng/mL
  Tmax: 5 min
[10]; 30 mg
  AUC(0-t): 0.0183 ng·h/mL
  Cmax: 0.3 ± 0.6 ng/mL
[10]; 60 mg
  AUC(0-t): 0.93 ng·h/mL
  Cmax: 2.2 ± 1.4 ng/mL
  Tmax: 5 min
[10]; 90 mg
  AUC(0-t): 0.758 ng·h/mL
  Cmax: 2.4 ± 2.1 ng/mL
[10]; 120 mg
  AUC(0-t): 0.877 ng·h/mL
  Cmax: 2.2 ± 1.8 ng/mL
  Tmax: 2.5 min
[11]
  absorption from the pulmonary compartment into the systemic circulation: hardly absorbed
[12]; [17]
  increase of amiloride-sensitive Na+ currents (via ENaC) versus baseline: about 9 fold
Healthy male subjects [13]
  changes in safety laboratory variables: No clinically meaningful or remarkable dose-or time-dependent changes
Healthy male subjects [14]
  FEV1 declines of ≥20% from baseline: no FEV1 declines of ≥20% from baseline were noted in any subject
  effects on airway caliber or vital capacity (FVC, FEV1): absence of relevant dose-dependent effects
  subjects with post-dose FEV1 decline of ≥15% from baseline: only a single subject
Healthy male subjects [15]
  QTc value: ≤ 450 milliseconds
  changes in ECG outcome variables: no clinically meaningful or remarkable dose-or time-dependent changes
[16]
  oxygenation (PaO2/FiO2): significant improvement
  pulmonary shunt fraction (Qs/Qt): reduction

## N=C(N)NC(=O)c1nc(Cl)c(N)nc1N [amiloride, reference compound]
[1]
  effect on the AP301-induced increase of Na+ current: could be inhibited
[3]
  effect on the AP301-induced increase of Na+ current: could be inhibited
[12]
  effect on the AP301-induced increase of Na+ current: could be inhibited
